Test results from ChEMBL document CHEMBL1177718, “Phosphoramidate ProTides of 2'-C-methylguanosine as highly potent inhibitors of hepatitis C virus. Study of their in vitro and in vivo properties” (J Med Chem, 2010).

Key:
[1] = Metabolic stability in human liver S9 fraction assessed as compound remaining at 10 uM after 60 mins by HPLC analysis in presence of NADP; type: ADME, subcellular; conditions: read-out: Stability
Outline: (§1)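 Liver or intestinal S9 at final 1 mg/mL in 50 mM potassium phosphate, with or without NADPH-regenerating system (1.3 mM NADP, 3.3 mM glucose-6-phosphate, 0.4 U/mL G6PDH, 3.3 mM MgCl₂); 10 min preincubation at 37 °C; compound at final 10 μM; samples at start and 60 min quenched in cold acetonitrile, centrifuged, HPLC; % parent remaining.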

Plasma = test: Dose normalized AUC in ICR mouse plasma at 50 mg/kg, po by LC-MS/MS analysis; type: ADME, organism-based; set-up: dose 50 mg/kg, route oral; conditions: in vivo
[2] = Metabolic stability in dog intestine S9 fraction assessed as compound remaining at 10 uM after 60 mins by HPLC analysis in absence of NADP; type: ADME, tissue-based, Canis lupus familiaris; conditions: read-out: Stability; outline: as §1
Liver [3] = test: AUC (0 to 6 hrs) in ICR mouse liver at 50 mg/kg, po by LC-MS/MS analysis; type: ADME, organism-based; set-up: time < 6 hr, dose 50 mg/kg, route oral; conditions: in vivo
[4] = Metabolic stability in rat intestine S9 fraction assessed as compound remaining at 10 uM after 60 mins by HPLC analysis in absence of NADP; type: ADME, tissue-based; conditions: read-out: Stability
Outline: (§2)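 Rat liver or intestinal S9 at 1 mg/mL final in 50 mM potassium phosphate, with or without NADPH-regenerating system (final 1.3 mM NADP, 3.3 mM glucose-6-phosphate, 0.4 U/mL G6P dehydrogenase, 3.3 mM MgCl2). Preincubated 10 min at 37 °C with shaking, started with compound at 10 μM final. Samples taken at 0 and 60 min, quenched in cold acetonitrile, centrifuged, and parent disappearance measured by HPLC.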

Liver [5] = test: Dose normalized AUC in ICR mouse liver at 50 mg/kg, po by LC-MS/MS analysis; type: ADME, organism-based; set-up: dose 50 mg/kg, route oral; conditions: in vivo
[6] = Metabolic stability in rat liver S9 fraction assessed as compound remaining at 10 uM after 60 mins by HPLC analysis in absence of NADP; type: ADME, subcellular; conditions: read-out: Stability; outline: as §2
[7] = Metabolic stability in rat intestine S9 fraction assessed as compound remaining at 10 uM after 60 mins by HPLC analysis in presence of NADP; type: ADME, tissue-based; conditions: read-out: Stability; outline: as §2
[8] = Cmax in ICR mouse plasma at 50 mg/kg, po by LC-MS/MS analysis; type: ADME, organism-based; set-up: dose 50 mg/kg, route oral
[9] = Metabolic stability in cynomolgus monkey liver S9 fraction assessed as compound remaining at 10 uM after 60 mins by HPLC analysis in absence of NADP; type: ADME, subcellular, Macaca fascicularis; conditions: read-out: Stability; outline: as §1
[10] = Metabolic stability in cynomolgus monkey intestine S9 fraction assessed as compound remaining at 10 uM after 60 mins by HPLC analysis in presence of NADP; type: ADME, tissue-based, Macaca fascicularis; conditions: read-out: Stability; outline: as §1
[11] = Metabolic stability in cynomolgus monkey intestine S9 fraction assessed as compound remaining at 10 uM after 60 mins by HPLC analysis in absence of NADP; type: ADME, tissue-based, Macaca fascicularis; conditions: read-out: Stability; outline: as §1
[12] = Metabolic stability in dog liver S9 fraction assessed as compound remaining at 10 uM after 60 mins by HPLC analysis in absence of NADP; type: ADME, subcellular, Canis lupus familiaris; conditions: read-out: Stability; outline: as §1
[13] = Metabolic stability in cynomolgus monkey liver S9 fraction assessed as compound remaining at 10 uM after 60 mins by HPLC analysis in presence of NADP; type: ADME, subcellular, Macaca fascicularis; conditions: read-out: Stability; outline: as §1
[14] = Metabolic stability in human intestine S9 fraction assessed as compound remaining at 10 uM after 60 mins by HPLC analysis in absence of NADP; type: ADME, tissue-based; conditions: read-out: Stability; outline: as §1
[15] = Metabolic stability in dog intestine S9 fraction assessed as compound remaining at 10 uM after 60 mins by HPLC analysis in presence of NADP; type: ADME, tissue-based, Canis lupus familiaris; conditions: read-out: Stability; outline: as §1
[16] = Metabolic stability in human intestine S9 fraction assessed as compound remaining at 10 uM after 60 mins by HPLC analysis in presence of NADP; type: ADME, tissue-based; conditions: read-out: Stability; outline: as §1
Hepatitis C virus = test: Antiviral activity against HCV1b infected in human HuH7 cells assessed as inhibition of viral replication after 48 hrs by luciferase reporter gene assay; type: functional, organism-based, Hepacivirus hominis; conditions: genotype 1b, Huh-7, 48 h
Outline: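 Huh7 cells carrying genotype 1b bicistronic subgenomic replicon, seeded 2 × 10⁴/well without G-418; compounds added 18-24 h later, 48 h exposure; 3× or 4× serial dilutions over 0.0001-10 μM in triplicate/quadruplicate; Renilla luciferase read-out versus untreated cells; EC₅₀ by four-parameter sigmoidal nonlinear regression; at least three independent assays.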

[17] = Metabolic stability in dog liver S9 fraction assessed as compound remaining at 10 uM after 60 mins by HPLC analysis in presence of NADP; type: ADME, subcellular, Canis lupus familiaris; conditions: read-out: Stability; outline: as §1
[18] = Metabolic stability in rat liver S9 fraction assessed as compound remaining at 10 uM after 60 mins by HPLC analysis in presence of NADP; type: ADME, subcellular; conditions: read-out: Stability; outline: as §2
[19] = Metabolic stability in human liver S9 fraction assessed as compound remaining at 10 uM after 60 mins by HPLC analysis in absence of NADP; type: ADME, subcellular; conditions: read-out: Stability; outline: as §1
[20] = Metabolic stability in mouse plasma assessed as compound remaining at 1 ug/ml after 30 mins; type: ADME, cell-free; conditions: read-out: Stability
[21] = Cytotoxicity against human HuH7 cells after 72 hrs by celltiter-glo assay; type: cell-based, Huh-7
Outline: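 Replicon 1b Huh7 cells seeded 2 × 10⁴/well; after 24 h, 11 serial 2× dilutions from 100 μM (three repeats each) with no-compound control; 72 h at 37 °C, CO₂, log-phase growth; viability by CellTiter-Glo luminescence; CC₅₀ = concentration giving 50% signal.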

[22] = Metabolic stability in cynomolgus monkey liver S9 fraction assessed as compound remaining at 10 uM after 30 mins by HPLC analysis in absence of NADP; type: ADME, subcellular, Macaca fascicularis; conditions: read-out: Stability
[23] = Metabolic stability in cynomolgus monkey liver S9 fraction assessed as compound remaining at 10 uM after 30 mins by HPLC analysis in presence of NADP; type: ADME, subcellular, Macaca fascicularis; conditions: read-out: Stability
[24] = Metabolic stability in mouse plasma assessed as compound remaining at 1 ug/ml after 4 hrs; type: ADME, cell-free; conditions: read-out: Stability
[25] = Metabolic stability in cynomolgus monkey intestine S9 fraction assessed as compound remaining at 10 uM after 30 mins by HPLC analysis in absence of NADP; type: ADME, tissue-based, Macaca fascicularis; conditions: read-out: Stability
[26] = Metabolic stability in cynomolgus monkey intestine S9 fraction assessed as compound remaining at 10 uM after 30 mins by HPLC analysis in presence of NADP; type: ADME, tissue-based, Macaca fascicularis; conditions: read-out: Stability
[27] = Metabolic stability in human liver S9 fraction assessed as compound remaining at 10 uM after 30 mins by HPLC analysis in presence of NADP; type: ADME, subcellular; conditions: read-out: Stability
[28] = Metabolic stability in human intestine S9 fraction assessed as compound remaining at 10 uM after 30 mins by HPLC analysis in absence of NADP; type: ADME, tissue-based; conditions: read-out: Stability
[29] = Metabolic stability in human liver S9 fraction assessed as compound remaining at 10 uM after 30 mins by HPLC analysis in absence of NADP; type: ADME, subcellular; conditions: read-out: Stability
[30] = Metabolic stability in human intestine S9 fraction assessed as compound remaining at 10 uM after 30 mins by HPLC analysis in presence of NADP; type: ADME, tissue-based; conditions: read-out: Stability
[31] = Oral bioavailability in ICR mouse at 50 mg/kg; type: ADME, organism-based; conditions: in vivo
[32] = Oral bioavailability in cynomolgus monkey at 50 mg/kg; type: ADME, organism-based, Macaca fascicularis; conditions: in vivo
Liver [33] = test: AUC (0 to 24 hrs) in ICR mouse liver at 50 mg/kg, po by LC-MS/MS analysis; type: ADME, organism-based; set-up: time < 24 hr, dose 50 mg/kg, route oral; conditions: in vivo

Structure (SMILES) | remaining at 1 h, 10 µM [1] | AUC (Plasma) | remaining at 1 h, 10 µM [2] | AUC (Liver [3]) | remaining at 1 h, 10 µM [4] | AUC (Liver [5]) | remaining at 1 h, 10 µM [6] | remaining at 1 h, 10 µM [7] | Cmax [8] | remaining at 1 h, 10 µM [12] | remaining at 1 h, 10 µM [14] | remaining at 1 h, 10 µM [15] | remaining at 1 h, 10 µM [16] | EC50 (Hepatitis C virus) | remaining at 1 h, 10 µM [17] | remaining at 1 h, 10 µM [18] | remaining at 1 h, 10 µM [19] | remaining at 0.5 h, 1 ug/ml [20] | CC50 at 72 h [21] | other results
C[C@H](NP(=O)(OC[C@H]1O[C@@H](n2cnc3c(=O)[nH]c(N)nc32)[C@](C)(O)[C@@H]1O)Oc1cccc2ccccc12)C(=O)OCC(C)(C)C (some centres not stated) | 7% | 38 ng·h/mL | 56% | 1584 ng·h/g | 86% | 32 ng·h/g | 31% | 57% | 262 ng/mL | 87% | 49% | 42% | 28% | 57 nM | 49% | 5% | 59% | 0.3% | > 100000 nM | remaining at 1 h, 10 µM [9]: 88%; remaining at 1 h, 10 µM [10]: 20%; remaining at 1 h, 10 µM [11]: 68%; remaining at 1 h, 10 µM [13]: 16%
CC(C)[C@H](NP(=O)(OC[C@H]1O[C@@H](n2cnc3c(=O)[nH]c(N)nc32)[C@](C)(O)[C@@H]1O)Oc1cccc2ccccc12)C(=O)OCc1ccccc1 (some centres not stated) | 0% | 40 ng·h/mL | 72% | 1940 ng·h/g | 81% | 97 ng·h/g | 62% | 65% | 504 ng/mL | 75% | 70% | 56% | 24% | 760 nM | 56% | 8% | 78% | 89% | > 100000 nM | remaining at 0.5 h, 10 µM [22]: 77%; remaining at 0.5 h, 10 µM [23]: 0%; remaining at 4 h, 1 ug/ml [24]: 66%; remaining at 0.5 h, 10 µM [25]: 77%; remaining at 0.5 h, 10 µM [26]: 25%
CC(C)C[C@H](NP(=O)(OC[C@H]1O[C@@H](n2cnc3c(=O)[nH]c(N)nc32)[C@](C)(O)[C@@H]1O)Oc1cccc2ccccc12)C(=O)OCc1ccccc1 (some centres not stated) |  |  | 33% |  |  |  |  |  |  | 48% |  | 12% |  | 120 nM | 14% |  |  | 2% | > 50000 nM | remaining at 0.5 h, 10 µM [27]: 0%; remaining at 0.5 h, 10 µM [28]: 28%; remaining at 0.5 h, 10 µM [29]: 44%; remaining at 0.5 h, 10 µM [30]: 8%
C[C@@]1(O)[C@H](O)[C@@H](CO)O[C@H]1n1cnc2c(=O)[nH]c(N)nc21 [2'-B-METHYL-GUANOSINE] |  | 411 ng·h/mL |  | 16510 ng·h/g |  | 737 ng·h/g |  |  | 5200 ng/mL |  |  |  |  | 3500 nM |  |  |  |  | > 100000 nM | bioavailability [31]: 85%; bioavailability [32]: 10%; AUC (Liver [33]): 36868 ng·h/g
